Measured values published in publication PMC12510370 (Chemical Science, 2025).
Read-outs that look alike come from different tables or passages of the source.

Experiments:
Format in all cases: cell-based
A549 cells = experiment: MTT
Summary of the method: (§1)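 MTT assay on A549, HeLa and MRC9 cells, with cells kept in the dark or irradiated at 450 nm (15.5 mW cm−2, 15 min). […] IC50 values were derived for dark and light conditions. For A549 and HeLa, PI = IC50,dark/IC50,light.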

HeLa cells [1] = experiment: MTT
Summary of the method: as §1

normal MRC9 cells = experiment: MTT
Summary of the method: as §1

HeLa cells [2] = experiment: Mitochondrial membrane potential with JC-1; conditions: 50 μM, 15 min, positive control
Summary of the method: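 HeLa cells were untreated, given CCCP (50 μM, 15 min) as positive control, or treated with the test compound (4.5 nM, 24 h). Treated cells were then kept in the dark for 24 h or irradiated (450 nm, 15.5 mW cm−2, 15 min) and incubated 24 h more. Staining used JC-1 (2 μg mL−1, 20 min; λex 488 nm; monomer emission 510–530 nm, J-aggregate emission 590–610 nm).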

IC50 (A549 cells; read-out: IC50,dark, A549, in the dark) [µM]	IC50 (A549 cells; read-out: IC50,light, A549, irradiation at 450 nm (15.5 mW cm^−2, 15 min)) [µM]	IC50 (HeLa cells [1]; read-out: IC50,dark, in the dark) [µM]	IC50 (HeLa cells [1]; read-out: IC50,light, irradiation at 450 nm (15.5 mW cm^−2, 15 min)) [µM]	Compound	IC50 (normal MRC9 cells; read-out: IC50,dark, MRC9, in the dark) [µM]	IC50 (normal MRC9 cells; read-out: IC50,light, MRC9, irradiation at 450 nm (15.5 mW cm^−2, 15 min)) [µM]	mitochondrial membrane potential (JC-1) (HeLa cells [2])
> 100	> 100	> 100	> 100	1-phenyl-5-thioxo-5,6-dihydro-[1,2,4]triazolo[1,5-c]quinazolin-1-ium-2-thiolate [p-Httqt]	> 100	> 100	
				N#CC(C#N)=NNc1cccc(Cl)c1 [CCCP, carbonyl cyanide m-chlorophenyl hydrazone]			reduced the intensity of the red channel
